Measured values: ChEMBL document CHEMBL1154185 (J Med Chem, 2009)
Calls of active or inactive are those of the source.

What was measured:
U-373MG ATCC [1] = assay: Cytostatic activity against proapoptotic stimuli-resistant human U373 cells at 5 uM after 72 hrs by quantitative video microscopy; type: functional, cell-based
In short: (§1)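 Phase-contrast time-lapse videomicroscopy with 5 μM for 72 h vs untreated control. Growth level = cell count in last frame / first frame (0 h). Global growth ratio compares treated with control growth level. Counts done in triplicate with an interactive tool. Morphology followed over the same period.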

[2] = Growth inhibition of human WI38 cells after 72 hrs by MTT assay; type: cell-based; conditions: WI-38, 72 h
In short: (§2)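 Cells plated 24 h in 96-well plates (10,000-40,000 cells/mL by cell type) in MEM (5% or 10% heat-inactivated FBS; with 100 μM non-essential amino acids for WI-38 and NHDF) or RPMI 10% FBS (A549), then exposed 72 h to compound up to 100 μM; MTT reduction read at 570 nm (reference 630 nm); sextuplicate.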

A549 [3] = assay: Cytostatic activity against proapoptotic stimuli-resistant human A549 cells at 5 uM after 72 hrs by quantitative video microscopy; type: functional, cell-based; in short: as §1
U-373MG ATCC [4] = assay: Inhibition of cytokinesis in proapoptotic stimuli-resistant human U373 cells at 5 uM after 72 hrs by quantitative video microscopy; type: functional, cell-based
In short: (§3)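 Quantitative videomicroscopy with 5 μM for 72 h. Mitoses counted within a 2 mm² frame over the 72 h observation. Single cells in treated colonies were tracked at high magnification to follow mitosis and cytokinesis over time.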

A549 [5] = assay: Reduction of colony formation in undifferentiated proapoptotic stimuli-resistant human A549 cells at 5 uM under anchorage-independent culture conditions by quantitative video microscopy
A549 [6] = assay: Inhibition of cytokinesis in proapoptotic stimuli-resistant human A549 cells at 5 uM after 72 hrs by quantitative video microscopy; type: functional, cell-based; in short: as §3
[7] = Growth inhibition of proapoptotic stimuli-resistant human U373 cells after 72 hrs by MTT assay; type: functional, cell-based, U-373MG ATCC; conditions: Homo sapiens, U373 MG, 72 h
In short: (§4)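 MTT assay. Cells were plated at 10,000–40,000 cells/mL and left 24 h to attach, then exposed to compound for 72 h (untreated controls). Formazan was read at 570 nm (reference 630 nm). Tested up to 10 μM (first panel) or up to 100 μM (second panel). Sextuplicate. U373 grown in MEM + 5% FBS; Hs683, SK-MEL-28 and B16F10 in RPMI + 10% FBS.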

[8] = Toxicity in iv dosed mouse administered once daily for 5 consecutive days measured after 28 days; type: organism-based; conditions: in vivo
In short: (§5)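 Healthy mice given compound i.v. (tail vein) in 50 μL saline once daily for 5 consecutive days (Monday-Friday) at 5, 10, 20, 40 or 80 mg/kg; 3 mice per group; body weight and survival followed over 28 days; MTD defined as dose just below lowest dose killing at least one mouse; means ± SEM.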

B16-F10 [9] = assay: Growth inhibition of proapoptotic stimuli-sensitive mouse B16F10 cells after 72 hrs by MTT assay; type: functional, cell-based; conditions: Mus musculus, B16-F10, 72 h; in short: as §4
A549 [10] = assay: Cytotoxic activity against proapoptotic stimuli-resistant human A549 cells assessed as induction of cell death at 5 uM after 72 hrs by quantitative video microscopy; type: functional, cell-based; in short: as §1
U-373MG ATCC [11] = assay: Increase in polymerized actin levels in proapoptotic stimuli-resistant human U373 cells at 5 uM after 6 hrs by fluorescence microscopy; type: functional, cell-based
In short: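 U373 cells, untreated or exposed to 5 μM for 6 h, stained and imaged by computer-assisted fluorescence microscopy. Fibrillar (polymerized) actin labelled with Alexa Fluor488-phallacidin (green); globular actin with Alexa Fluor594-DNase I (red).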

A549 [12] = assay: Reduction of colony formation in undifferentiated proapoptotic stimuli-resistant human A549 cells at 5 uM under anchorage-independent culture conditions by quantitative video microscopy; type: functional, cell-based
In short: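 Soft-agar (anchorage-independent) culture of A549 cells, without or with 5 μM, for 38 days after plating. Colonies counted in three 0.4 mm² areas per condition, experiment in hexaplicate. Means ± SEMs.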

U-373MG ATCC [13] = assay: Cytotoxic activity against proapoptotic stimuli-resistant human U373 cells assessed as induction of cell death at 5 uM after 72 hrs by quantitative video microscopy; type: functional, cell-based; in short: as §1
U-373MG ATCC [14] = assay: Reduction of colony formation in undifferentiated proapoptotic stimuli-resistant human U373 cells at 0.5 uM under anchorage-independent culture conditions by quantitative video microscopy; type: functional, cell-based
B16-F10 [15] = assay: Antitumor activity against mouse B16F10 cells implanted in iv dosed B6D2F1 mouse assessed as active dose increasing mouse survival administered thrice weekly for 3 consecutive weeks starting from 5th day post tumor grafting; type: functional
U-373MG ATCC [16] = assay: Induction of non-apoptotic cell death in human U373 cells at 50 uM after 72 hrs by annexin-V/propidium iodide staining based flow cytometry; type: functional
In short: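 Flow cytometry with annexin-V/propidium iodide double staining after 72 h. U373 given 0, 5 or 50 μM; MCF-7 treated 72 h with a 1 μM pro-apoptotic positive control. Early apoptosis = AV+/PI−, late = AV+/PI+, non-apoptotic death = AV−/PI+. Means ± SEMs.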

[17] = Growth inhibition of proapoptotic stimuli-sensitive human Hs683 cells after 72 hrs by MTT assay; type: functional, cell-based, Hs 683; conditions: Homo sapiens, Hs 683, 72 h; in short: as §4
Mus musculus = assay: Toxicity in iv dosed mouse assessed as reduction of body weight at 5 to 80 mg/kg, iv administered once daily for 5 consecutive days measured after 28 days; type: organism-based; parameters: dose 5-80 mg/kg, route intravenous; conditions: in vivo, 672 h; in short: as §5
U-373MG ATCC [18] = assay: Inhibition of cell migration of proapoptotic stimuli-resistant human U373 cells at 5 uM by quantitative video microscopy; type: functional, cell-based
In short: (§6)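 Quantitative videomicroscopy of cells untreated or given 0.5 or 5 μM. Migration scored as MRDO, the greatest linear distance each single cell travels from its origin, over 12 or 24 h of observation. Means ± SEMs.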

[19] = Reduction in mitosis occurrence in proapoptotic stimuli-resistant human U373 cells at 5 uM after 72 hrs by quantitative video microscopy; type: functional, U-373MG ATCC; parameters: scale not given: the % may be the effect or the level left
In short: (§7)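 Cells treated 72 h with 5 μM compound and filmed by computer-assisted phase-contrast videomicroscopy; mitoses counted within a 2 mm² frame over the 72 h observation period, compared with untreated control.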

U-373MG ATCC [20] = assay: Reduction of colony formation in undifferentiated proapoptotic stimuli-resistant human U373 cells at 5 uM under anchorage-independent culture conditions by quantitative video microscopy; type: functional, cell-based
U-373MG ATCC [21] = assay: Increase in actin cytoskeleton rigidity in proapoptotic stimuli-resistant human U373 cells at 5 uM after 6 hrs by fluorescence microscopy
A549 [22] = assay: Increase in polymerized actin levels in proapoptotic stimuli-resistant human A549 cells at 5 uM after 6 hrs by fluorescence microscopy; type: functional, cell-based
A549 [23] = assay: Growth inhibition of proapoptotic stimuli-resistant human A549 cells after 72 hrs by MTT assay; type: functional, cell-based; conditions: Homo sapiens, A549, 72 h; in short: as §2
[24] = Growth inhibition of proapoptotic stimuli-resistant human OE21 cells after 72 hrs by MTT assay; type: functional, cell-based; conditions: Homo sapiens, OE21, 72 h
NHDF = assay: Growth inhibition of human NHDF after 72 hrs by MTT assay; type: cell-based; in short: as §2
A549 [25] = assay: Inhibition of cell migration of proapoptotic stimuli-resistant human A549 cells at 5 uM by quantitative video microscopy; type: functional, cell-based; in short: as §6
A549 [26] = assay: Reduction in mitosis occurrence in proapoptotic stimuli-resistant human A549 cells at 5 uM after 72 hrs by quantitative video microscopy; type: functional; parameters: scale not given: the % may be the effect or the level left; in short: as §7
SK-MEL-28 = assay: Growth inhibition of proapoptotic stimuli-resistant human SK-MEL-28 cells after 72 hrs by MTT assay; type: functional, cell-based; conditions: Homo sapiens, SK-MEL-28, 72 h; in short: as §4
[27] = Growth inhibition of human WS1 cells after 72 hrs by MTT assay; type: cell-based; conditions: WS1, 72 h; in short: as §2
B16-F10 [28] = assay: Antitumor activity against mouse B16F10 cells implanted in B6D2F1 mouse assessed as increase in mouse survival at 40 mg/kg, iv administered thrice weekly for 3 consecutive weeks starting from 5th day post tumor grafting; type: functional, organism-based; parameters: dose 40 mg/kg
In short: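 Female B6D2F1 mice (17-19 g) received stereotactic brain implants of B16F10 melanoma cells, all on the same day. Treatment started on day 5 post-graft: 40 mg/kg i.v. (tail vein) in 50 μL, Mon/Wed/Fri for 3 consecutive weeks. Controls received 50 μL saline i.v.; the reference arm got cisplatin 5 mg/kg i.p. on the same schedule. 11 mice per group; survival analysed.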

## O[C@H]1[C@H]2c3cc4c(cc3CN3CCC(=C[C@@H]1O)[C@H]23)OCO4 [LYCORINE]
U-373MG ATCC [1]
  Activity: Active
[2]
  IC50: > 100 µM
A549 [3]
  Activity: Active
U-373MG ATCC [4]
  Activity: Active
A549 [5]
  Activity: Active
A549 [6]
  Activity: Active
[7]
  IC50: 7.6 µM
[8]
  MTD at 672 h: > 80 mg/kg
B16-F10 [9]
  IC50: 6.3 µM
A549 [10]
  Activity: inactive
U-373MG ATCC [11]
  Activity: Active
A549 [12]
  Activity: Active
U-373MG ATCC [13]
  Activity: inactive
U-373MG ATCC [14]
  Activity: Active
B16-F10 [15]
  Dose: 40 mg/kg
U-373MG ATCC [16]
  Activity: Active
[17]
  IC50: 6.7 µM
Mus musculus
  Activity: Non-toxic
U-373MG ATCC [18]
  Activity: Active
[19]
  Activity: >=90%
U-373MG ATCC [20]
  Activity: Active
U-373MG ATCC [21]
  Activity: Active
A549 [22]
  Activity: Active
A549 [23]
  IC50: 4.3 µM
[24]
  IC50: 5.1 µM
NHDF
  IC50: > 100 µM
A549 [25]
  Activity: Active
A549 [26]
  Activity: >=90%
SK-MEL-28
  IC50: 8.5 µM
[27]
  IC50: > 100 µM
B16-F10 [28]
  Activity: Active
